Among the data in PubChem BioAssay are viability, differential viability (reversal) and inhibition values, retold here.

Test [1] in a line: SK-BR-3 cell growth inhibitors, pilot screen, 24 h, human (AID 572;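 active = viability at or below 10% of carrier control in both of two separate runs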;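 note: compound exposure lasted between 18 and 24 h rather than exactly 24 h; 100% = carrier-treated control wells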). The note with it: SK-BR-3 viability, CellTiter-Glo luminescence, at 10 µM, stronger effect = lower value. Background: Cellular ATP, detected with luciferase, serves as a proxy for viable cell number.
Test [2] can be described thus: HUVEC growth inhibition – cell-based, human, primary screen (AID 575;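 active = viability at or below 30% in both replicate assays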;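 note: 100% = median of untreated cell wells with 0.1% DMSO on each plate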). The note with it: HUVEC proliferation, CellTiter-Glo luminescence, 72 h; at 10 µM; stronger effect = lower value. In a few lines: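 system = HUVEC primary cells | amount = 1250 cells/well | buffer or medium = supplemented EBM, 2% fetal bovine serum | dosing = single-point 10 µM, DMSO 0.1% final | times = 72 h compound incubation | detection = CTG luminescence | read-out = % viability relative to median vehicle-well signal on each plate | control set = vehicle and MePR control wells | format = collagen-coated 384-well format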

Test [3] can be described thus: growth inhibitors of H69AR lung tumor, primary screen, human, duplicate replicates (AID 580;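 active = viability at or under a set limit in both replicates, limit being median viability minus 3 SD, cut at about 48% in these data, passing the limit was not always enough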;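 note: 100% = mean luminescence of untreated wells and 0% = no signal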). The note with it: H69AR lung tumor cells viability, ATP luminescence, 72 h; at 10 µM; stronger effect = lower value.
Test [4] is described as follows: reversal of MRP1-mediated doxorubicin resistance, pilot screen, H69AR cells, doxorubicin co-treatment (AID 601;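 active = viability loss from added drug above about 55%, and viability with drug at most 40%, in both replicates, limit read from the data, passing the limit was not always enough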). The note with it: CellTiter-Glo, 72 h, at 10 µM; for differential viability (reversal): stronger effect = higher value.
Test [5] in a line: 384-well plate pilot, post-Golgi transport modulator project, inhibition of yeast transport mutant growth (AID 636; in the data active = inhibition above about 31%). The note with it: absorbance 615 nm, about 18 h, stronger effect = higher value.
Test [6] in a line: growth suppression of yeast trafficking mutant, preliminary HTS, modulators of trafficking downstream of Golgi apparatus project, 1536-format plate, OD 615 nm (AID 637). The note with it: yeast transport mutant growth, absorbance 615 nm, 18 h; stronger effect = higher value.
The mark [7] stands for this setting: H69AR cells + 2 uM doxorubicin, measured here: viability with 2 uM doxorubicin, stronger effect = lower value.
The mark [8] stands for this setting: H69AR cells, compound alone cytotoxicity.

Active and inactive are the calls of the source. Cut-off read from the data, not from the text of the source, unless noted: active = inhibition above about 30%; inactive = the rest.

Broadly, the viability is a read-out of living cells in per cent, often relative to untreated cells. The inhibition is the change of the read-out against control, counted positive when it falls. As to `Nc1ccc(S(=O)(=O)Nc2ccccn2)cc1`, the viability is 143% (inactive) in test [1]; 102% (inactive) in test [2]; 91.3% (inactive) in test [3]; 81% in test [4] (setting [7]); 91.3% in test [4] (setting [8]). Besides, the differential viability (reversal) in test [4] (H69AR cells + 2 uM doxorubicin) is 10.3% (inactive). Further, the inhibition was 0.78% (inactive) in test [5] and -1.17% (inactive) in test [6].
As for `O=C(c1csc2ccccc12)N1CCCCCC1`, the viability in test [1] is 109% (inactive); in test [2] it was 83.7% (inactive); in test [3], 104% (inactive); in test [4] (setting [7]), 93.9%; in test [4] (setting [8]) it was 104%. The differential viability (reversal) in test [4] (H69AR cells + 2 uM doxorubicin) was 9.99% (inactive). Further, the inhibition is -1.51% (inactive) in test [5] and -3.87% (inactive) in test [6].
`CCn1c(SCC(=O)Nc2ccccc2N2CCCCC2)nc2c1c(=O)n(C)c(=O)n2C`: the viability is 113% (inactive) in test [1]; 75.4% (inactive) in test [2]; 73.9% (inactive) in test [3]; 72.7% in test [4] (setting [7]); 73.9% in test [4] (setting [8]). In test [4] (H69AR cells + 2 uM doxorubicin), the differential viability (reversal) was 1.19% (inactive). Further, the inhibition was -6.13% (inactive) in test [5] and 3.09% (inactive) in test [6].
In the case of `CNC[C@H](O)c1cccc(O)c1`, the viability in test [1] was 131% (inactive); in test [2], 93.7% (inactive); in test [3], 92.5% (inactive); in test [4] (setting [7]) it was 84.8%; in test [4] (setting [8]), 92.5%. Also, the differential viability (reversal) in test [4] (H69AR cells + 2 uM doxorubicin) was 7.67% (inactive). The inhibition in test [5] was -1.56% (inactive); in test [6], 2.5% (inactive).
Consider `CCOc1ccc(NC(=O)CC2NCCNC2=O)cc1` (configuration not stated), for which the viability in test [1] was 125% (inactive); in test [2], 108% (inactive); in test [3], 95.3% (inactive); in test [4] (setting [7]), 92.8%; in test [4] (setting [8]), 95.3%. In test [4] (H69AR cells + 2 uM doxorubicin), the differential viability (reversal) is 2.51% (inactive). For the same compound, the inhibition in test [5] is -5.95% (inactive); in test [6] it was -2.36% (inactive).
Take `CCCCCCn1c(CN2CCCC(C)C2)nc2c1c(=O)n(C)c(=O)n2C` (configuration not stated): the viability in test [1] was 57% (inactive); in test [2], 111% (inactive); in test [3], 101% (inactive); in test [4] (setting [7]), 93.1%; in test [4] (setting [8]) it was 101%. In addition, the differential viability (reversal) in test [4] (H69AR cells + 2 uM doxorubicin) is 7.51% (inactive). Further, the inhibition in test [5] is -7.12% (inactive); in test [6], 2.36% (inactive).
Consider `CN(C)C(=O)CSc1nnc2sc3ccccc3n12`, for which the viability in test [1] was 71% (inactive); in test [2], 105% (inactive); in test [3], 89.2% (inactive); in test [4] (setting [7]), 95.3%; in test [4] (setting [8]), 89.2%. Moreover, the differential viability (reversal) in test [4] (H69AR cells + 2 uM doxorubicin) was -6.11% (inactive). The inhibition is -8.63% (inactive) in test [5] and 1.82% (inactive) in test [6].
On to `COC(=O)CCN(C(=O)c1ccc2c(c1)OCO2)c1ccccn1`, for which the viability was 96% (inactive) in test [1]; 93.6% (inactive) in test [2]; 98.5% (inactive) in test [3]; 90.7% in test [4] (setting [7]); 98.5% in test [4] (setting [8]). Also, in test [4] (H69AR cells + 2 uM doxorubicin), the differential viability (reversal) was 7.88% (inactive). Further, the inhibition in test [5] was -8.22% (inactive); in test [6], 0.55% (inactive).
With `Cc1c(OCC(F)(F)F)ccnc1CS(=O)c1nc2ccccc2[nH]1` (configuration not stated), the viability in test [1] was 99% (inactive); in test [2] it was 100% (inactive); in test [3] it was 93.8% (inactive); in test [4] (setting [7]), 89.5%; in test [4] (setting [8]), 93.8%. Also, in test [4] (H69AR cells + 2 uM doxorubicin), the differential viability (reversal) is 4.31% (inactive). Besides, the inhibition in test [5] is -1.69% (inactive); in test [6] it was 4.33% (inactive).
As to `CC1=C(/C=C/C(C)=C/C=C/C(C)=C/C(=O)O)C(C)(C)CCC1`, the viability in test [1] was 84% (inactive); in test [2], 83.7% (inactive); in test [3], 104% (inactive); in test [4] (setting [7]), 102%; in test [4] (setting [8]), 104%. Moreover, the differential viability (reversal) in test [4] (H69AR cells + 2 uM doxorubicin) was 2% (inactive). Further, the inhibition in test [5] was 0.91% (inactive); in test [6], 8.67% (inactive).
On to `CC(=O)/C(C[N+]1(C)CCCCC1)=N\O`, for which the viability in test [1] was 107% (inactive); in test [2], 103% (inactive); in test [3] it was 105% (inactive); in test [4] (setting [7]) it was 85.6%; in test [4] (setting [8]) it was 105%. Moreover, the differential viability (reversal) in test [4] (H69AR cells + 2 uM doxorubicin) was 18.9% (inactive). Also, the inhibition in test [5] is -6.13% (inactive); in test [6], 0.55% (inactive).
On to `Cc1cc(C)nc(N(C#N)CC(=O)N2CCC(C(N)=O)CC2)n1`, for which the viability in test [1] is 104% (inactive); in test [2], 85.9% (inactive); in test [3], 98.6% (inactive); in test [4] (setting [7]), 94.5%; in test [4] (setting [8]), 98.6%. In addition, in test [4] (H69AR cells + 2 uM doxorubicin), the differential viability (reversal) was 4.1% (inactive). Besides, the inhibition in test [5] is -7.95% (inactive); in test [6] it was 1.45% (inactive).
On to `O=C(Nc1nnc(SCC(=O)N2CCCCC2)s1)C1CCCCC1`, for which the viability is 81% (inactive) in test [1]; 103% (inactive) in test [2]; 101% (inactive) in test [3]; 88.8% in test [4] (setting [7]); 101% in test [4] (setting [8]). Moreover, in test [4] (H69AR cells + 2 uM doxorubicin), the differential viability (reversal) was 12.6% (inactive). In addition, the inhibition in test [5] is -2.13% (inactive); in test [6], 0.73% (inactive).
Take `O=C(Nc1ccc(N2CCOCC2)c(Cl)c1)c1ccc(Br)o1`: the viability is 91% (inactive) in test [1]; 65.5% (inactive) in test [2]; 20% (active) in test [3]; 32.4% in test [4] (setting [7]); 20% in test [4] (setting [8]). For the same compound, the differential viability (reversal) in test [4] (H69AR cells + 2 uM doxorubicin) is -12.4% (inactive). In addition, the inhibition in test [5] is -3.7% (inactive); in test [6] it was 5.81% (inactive).
